Data taken from ChEMBL document CHEMBL1142312, “Anti-Plasmodium activity of tetrazolium salts” (Bioorg Med Chem, 2008).

Tests used:
[1] = Ratio of IC50 for CHO cells to IC50 for Plasmodium falciparum; assay type: functional
[2] = Toxicity in CHO cells; assay type: cell-based, Cricetulus griseus; settings: Chinese hamster (Cricetulus griseus), CHO cells
Outline: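 CHO cells grown to 50% confluency in RPMI-1640 with 10% fetal calf serum, 25 mM Hepes and gentamicin. Serial dilutions made from a 10 mg/mL DMSO stock; DMSO-only controls. After 48 h, MTT (10 mg/mL in medium) added for 1 h, then DMSO added and absorbance read at 650 nm. IC50 by non-linear regression of dose–response; mean ± SE of four determinations.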

Plasmodium falciparum = assay: Antimalarial activity against Plasmodium falciparum in LDH reporter assay; assay type: functional, organism-based; settings: Plasmodium falciparum
Outline: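 P. falciparum line ItG cultured in O+ human erythrocytes in RPMI-1640 with 10% human serum and 50 μM hypoxanthine. Twofold serial dilutions from 10 mg/mL DMSO stock, 2% hematocrit, 2% parasitemia. Incubated 72 h at 37 °C under 95% N2/3% CO2/2% O2. Parasite LDH assay read at 650 nm after 1 h. IC50 by non-linear regression, mean ± SE of four determinations.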

Structure (SMILES)	Ratio IC50 [1]	IC50 [2] [µM]	IC50 (Plasmodium falciparum) [µM]
Clc1cccc(-c2nn(-c3ccc(OCc4ccccc4)cc3)[n+](-c3ccccc3)n2)c1.[Cl-]	92.7	38	0.41
CC(C)c1nn(-c2ccccc2)[n+](-c2ccccc2)n1.[Br-]	3.7	377	102
[Cl-].c1ccc(COc2ccc(-c3nn(-c4ccc(OCc5ccccc5)cc4)[n+](-c4ccccc4)n3)cc2)cc1	4.2	0.96	0.23
CCCCCCCCCCCOc1ccc(-c2nn(-c3ccccc3)[n+](-c3ccccc3)n2)cc1.[Cl-]	0.1	0.4	4
CCCCCCc1nn(-c2ccccc2)[n+](-c2ccccc2)n1.[Br-]	6.2	21	3.4
Clc1cccc(-[n+]2nc(-c3ccc(-c4ccccc4)cc3)nn2-c2ccccc2)c1.[Cl-]	87	10	0.115
Clc1cccc(-c2nn(-c3ccccc3)[n+](-c3ccccc3)n2)c1.[Cl-]	93.5	43	0.46
Brc1cccc(-[n+]2nc(-c3ccccc3)nn2-c2ccccc2)c1.[Cl-]	10.7	6.4	0.6
Clc1cccc(-n2nc(-c3ccccc3)n[n+]2-c2cccc(Cl)c2)c1.[Cl-]	72	36	0.5
Clc1cccc(-n2nc(-c3ccc(OCc4ccccc4)cc3)n[n+]2-c2cccc(Cl)c2)c1.[Cl-]	16.2	21	1.3
COc1ccc(-n2nc(-c3ccc(OCc4ccccc4)cc3)n[n+]2-c2cccc(Cl)c2)cc1.[Cl-]	55.2	16	0.29
COc1ccc(-n2nc(-c3ccccc3)n[n+]2-c2ccccc2)cc1.[Cl-]	8.1	6.5	0.8
COc1cc(-c2ccc(-n3nc(-c4ccc([N+](=O)[O-])cc4)n[n+]3-c3ccc([N+](=O)[O-])cc3)c(OC)c2)ccc1-n1nc(-c2ccc([N+](=O)[O-])cc2)n[n+]1-c1ccc([N+](=O)[O-])cc1		1.3	
[Cl-].c1ccc(COc2ccc(-n3nc(-c4ccc(-c5ccccc5)cc4)n[n+]3-c3ccccc3)cc2)cc1	6.5	1.7	0.261
Clc1cccc(-[n+]2nc(-c3ccccc3)nn2-c2ccc(OCc3ccccc3)cc2)c1.[Cl-]	140	14	0.1
O=[N+]([O-])c1ccc(-c2nn(-c3ccccc3)[n+](-c3ccccc3)n2)cc1.[Cl-]	2.2	31	14
Clc1cccc(-[n+]2nc(-c3ccccc3)nn2-c2ccccc2)c1.[Cl-]	7.5	6.3	0.84
[Cl-].c1ccc(COc2ccc(-n3nc(-c4ccccc4)n[n+]3-c3ccccc3)cc2)cc1	185	37	0.2
COc1ccc(-n2nc(-c3ccc(OCc4ccccc4)cc3)n[n+]2-c2ccccc2)cc1.[Cl-]	28.1	9	0.32
Brc1cccc(-[n+]2nc(-c3ccc(OCc4ccccc4)cc3)nn2-c2ccccc2)c1.[Cl-]	20.3	8.1	0.4
COc1cc(-c2nn(-c3ccccc3)[n+](-c3cccc(Cl)c3)n2)ccc1OCc1ccccc1.[Cl-]	11.6	8	0.69
CCCCCCCCCCCOc1cccc(-c2nn(-c3ccccc3)[n+](-c3ccccc3)n2)c1.[Cl-]	2	5	2.5
[Cl-].c1ccc(-n2nc(C3CCCCC3)n[n+]2-c2ccccc2)cc1	4	25	6.2
COc1cc(-c2ccc(-n3nc(-c4ccccc4)n[n+]3-c3ccccc3)c(OC)c2)ccc1-n1nc(-c2ccccc2)n[n+]1-c1ccccc1 [TETRAZOLIUM BLUE CHLORIDE]		> 100	3.8
